What was measured:
[1] = system: E. coli (25922); experiment: Antimicrobial susceptibility test; format: cell-based; settings: Escherichia coli, 18 h, read-out: MIC E. coli (25922)
Method in brief: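 Exponential-phase cells diluted to about 5 × 10^5 cfu mL−1, in CA-MHB for S. aureus ATCC 29213 and MHB for E. coli ATCC 25922. Test compound serially diluted in DMSO from a DMSO stock; final DMSO 1% (v/v), with 1% DMSO controls. After 37 °C for 18 h, OD600 is read and % inhibition taken against controls. MIC is the lowest concentration giving ≥90% inhibition. Three independent assays.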

[2] = biological target: T1, E. coli PBP 1b (Escherichia coli, UniProt P02919); experiment: Lipid II-based in vitro transglycosylation assay; format: biochemical; settings: read-out: Inhibition of PBP 1b activity at 50 μM
T1 sequence (P02919 1-844): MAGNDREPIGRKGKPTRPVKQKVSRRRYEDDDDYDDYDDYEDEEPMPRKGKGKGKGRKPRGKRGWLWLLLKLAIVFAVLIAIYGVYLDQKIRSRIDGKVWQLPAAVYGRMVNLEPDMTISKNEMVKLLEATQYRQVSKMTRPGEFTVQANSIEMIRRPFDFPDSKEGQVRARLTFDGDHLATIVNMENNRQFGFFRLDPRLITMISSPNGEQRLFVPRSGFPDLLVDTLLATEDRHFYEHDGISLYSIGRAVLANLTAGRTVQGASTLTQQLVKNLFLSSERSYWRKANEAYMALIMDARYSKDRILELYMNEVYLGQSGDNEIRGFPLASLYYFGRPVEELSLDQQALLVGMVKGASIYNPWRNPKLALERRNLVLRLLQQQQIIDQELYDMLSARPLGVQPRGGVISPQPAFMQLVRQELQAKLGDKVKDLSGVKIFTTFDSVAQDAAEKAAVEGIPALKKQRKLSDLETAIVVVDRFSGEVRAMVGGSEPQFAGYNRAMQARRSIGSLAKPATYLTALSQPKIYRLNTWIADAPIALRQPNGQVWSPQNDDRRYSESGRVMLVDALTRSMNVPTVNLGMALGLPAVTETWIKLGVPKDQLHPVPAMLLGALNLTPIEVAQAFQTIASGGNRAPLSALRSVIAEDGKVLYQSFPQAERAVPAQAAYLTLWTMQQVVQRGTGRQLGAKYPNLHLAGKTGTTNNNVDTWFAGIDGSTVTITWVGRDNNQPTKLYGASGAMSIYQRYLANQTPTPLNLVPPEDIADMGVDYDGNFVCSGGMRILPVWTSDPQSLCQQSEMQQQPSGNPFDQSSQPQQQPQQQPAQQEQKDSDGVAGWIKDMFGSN
Method in brief: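 E. coli PBP 1b (13.2 nM) is preincubated with test compound for 5 min at 30 °C. Buffer: 50 mM HEPES pH 7.5, 200 mM NaCl, 10 mM CaCl2, 0.08% decyl PEG, 10% DMSO, 15% methanol, 2 U μL−1 muramidase. Dansyl-lipid II (5 μM) is added for 5 min at 30 °C. Moenomycin A (1 μM, 10 min) quenches […]. Read by anion-exchange HPLC, in duplicate. IC50 from Hill fit; Ki via IC50 = Ki(1 + [s]/Km), Km = 1.8 μM.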

Which MIC [1] does the source give for `C=C(C/C=C(\C)CCC=C(C)C)CCC(C)(C)/C=C/CC/C(C)=C\CO[C@H](COP(=O)(O)O[C@H]1O[C@H](C(N)=O)[C@@](C)(O)[C@H](OC(N)=O)[C@H]1O[C@@H]1O[C@H](CO[C@@H]2O[C@H](CO)[C@@H](O)[C@H](O)[C@H]2O)[C@@H](O[C@@H]2O[C@H](C)[C@@H](O[C@@H]3O[C@H](C(=O)NC4=C(O)CCC4=O)[C@H](O)[C@H](O)[C@H]3O)[C@H](O)[C@H]2NC(C)=O)[C@H](O)[C@H]1NC(C)=O)C(=O)O` [Moenomycin A] here?
Its MIC is > 96 µg/mL.

What about the inhibition at 50 µM [2] of the same compound?
The inhibition at 50 µM was 100%.
